# Assay results taken from PubChem BioAssay AID504382 (The Scripps Research Institute Molecular Screening Center, 2011).
# About 460 (18%) of roughly 2,500 compounds were called active. Not all results are given here. Unmarked numbers belong to inactive results.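 How the source made its calls: active means mean activation above a cutoff of low control average plus 3 SD from the earlier screen (cut at about 12% in these data); inactive means the rest.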
# Assay: compound fluorescence interference without thin filaments, confirmation, artefact control for cardiac RTF calcium sensitizer project, biochemical (AID 504382)
# Details: IANBD fluorescence interference counterscreen, buffer, EC20 Ca2+; at 7.2 µM; active compounds read high; scaled: EC20 calcium 0, EC100 calcium 100
# Summary of the method: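 Medium: MOPS buffer, 190 mM, with KCl, MgCl2, EGTA, NTA, DTT, pH 7.20; Dosing: one dose of 7.2 µM, 0.7% DMSO; Probe or stimulus: calcium at EC20 level, 0.472 mM final; Incubation: 15 min, 25 °C; Evaluation: compound fluorescence interference relative to control well signal range; Signal: fluorescence, 480/540 nm.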
row,SMILES,fluorescence artifact activation
1,Cc1nnc(NC(=O)CSc2ncnc3c2cnn3-c2ccccc2C)s1,2.39%
2,O=C(CSc1nc2ccccc2s1)c1cc2ccccc2o1,6.22%
3,CC(C)(C)C(=O)c1sc2nc(-c3cccs3)cc(C(F)(F)F)c2c1N,0.13%
4,O=C(C1=C[C@@H](c2ccc(Br)cc2)C[C@@H](OCc2ccc(CO)cc2)O1)N1CCN(Cc2ccc3c(c2)OCO3)CC1,0.02%
5,O=C1CCC(=O)N1CC(O)COc1ccccc1 (stereo not given),61.5% (active)
6,O=C(COC(=O)c1ccc(S(=O)(=O)N2CCCC2)cc1)NCc1ccco1,0.32%
7,O=C(Nc1ccc(Cl)cn1)C1COc2ccccc2O1 (stereo not given),14.7% (active)
8,Cc1cc(C)n2nc(C(=O)N3CCCC(Nc4ccc(C(C)C)cc4)C3)cc2n1 (stereo not given),2.67%
9,O=C(COC(=O)C1CCC(=O)N1)Nc1ccc(Oc2ccccc2)cc1 (stereo not given),0.14%
10,CC(/C=C/c1ccc(N(C)C)cc1)=N/N=C1/NC(=O)CC(C(=O)Nc2ccc(Cl)cc2)S1 (stereo not given),0.15%
11,CCCC(=O)Nc1ccc(-c2cnc(-c3ccc(NC(=O)CCC)cc3)nc2)cc1,0.08%
12,Cn1nc([N+](=O)[O-])c(C(C#N)c2ccccn2)c(Cl)c1=O (stereo not given),-0.03%
13,O=S(=O)(/N=C(/Nc1nc2ccccc2s1)c1ccccc1)c1ccc(F)cc1,0.13%
14,CCCCCCCCOc1ccc(C2OC34CCCCC3C(C#N)(C#N)C2(C#N)C(=N)O4)cc1 (stereo not given),4.01%
15,CCOC(=O)C(CCCCCCC(NC(C)=O)(C(=O)OCC)C(=O)OCC)(NC(C)=O)C(=O)OCC,-0.02%
16,C#CCOCCOCCOCCNc1nc(N2CCN(C(=O)Cn3cc(CCCCN)nn3)CC2)nc(N2CCN(C(=O)Cn3cc(CC(C)O)nn3)CC2)n1 (stereo not given),-0.09%
17,C=CCN1C=CC(=C/C=C(/C#N)C(=O)OCC)C=C1,-0.04%
18,Nc1ccc2cc3[nH]c4cc(N)ccc4c3nc2c1,2.11%
19,CCN(CC)c1ccc2cc(C(=O)NCc3ccc(F)cc3)c(=N)oc2c1,17.9% (active)
20,Cc1cc(C)n(-c2ccc(C(=O)O)cc2)n1,0.39%

row,SMILES,fluorescence artifact activation
1,Cc1cccc(OCCNc2ccc(C(F)(F)F)cc2[N+](=O)[O-])c1,43.7% (active)
2,C/C(O)=c1/ccc2cccc3nc(C)nc1c23,13.3% (active)
3,N#Cc1c(NC(=O)C2CC=CCC2C(=O)O)sc2c1CCCCCC2 (stereo not given),0.67%
4,Cc1ccc(/C=C2/NC(=O)N(Cc3ccccc3F)C2=O)s1,0.1%
5,CCn1c(O)c(/C=N/N=C/c2ccc(OC)cc2)c2cc(C3=NNC(=O)CC3)ccc21,5.84%
6,CC1=C(C)CC(C(=O)NNC(=O)c2cccc(Cl)c2)C(C(=O)O)C1 (stereo not given),-0.06%
7,Cc1cccc(NC(=O)Cn2cnc3ccc(S(=O)(=O)N4CCC(C)CC4)cc3c2=O)n1,3.57%
8,CSC(=NCc1ccco1)NC#N,0.12%
9,Cc1ccc(Cn2cc(CCC(=O)O)c3ccccc32)cc1,2.34%
10,O=C1NCCCCC1NS(=O)(=O)c1cccc(C(F)(F)F)c1 (stereo not given),0.33%
11,CCOc1ccc(Cn2c3ccc(OC)cc3c3nc4ccccc4nc32)cc1,23.1% (active)
12,COc1ccccc1C(=O)Nc1ccc(OC(C)C(=O)N2CCOCC2)cc1 (stereo not given),822% (active)
13,CC1(C(=O)Nc2nnc(SCc3ccccc3)s2)Cc2ccccc2C(=O)O1 (stereo not given),4.5%
14,N#Cc1cc(C(=O)c2cc(F)ccc2O)cn(-c2nccs2)c1=O,0.01%
15,O=C(NCc1ccco1)/C(=C\c1ccco1)NC(=O)c1ccc(Br)o1,24.4% (active)
16,CCC(=O)Nc1ccc2c(c1)nc(CCN1CCN(C)CC1)n2C,20.2% (active)
17,COc1ccccc1N=Cc1c(C)c(C#N)c2[nH]c3ccccc3n2c1=O,-0.03%
18,CC[n+]1c(/C=C/N(C)c2ccccc2)oc2ccccc21,-0.02%
19,CC(NC(=O)CN1CCC(C(N)=O)CC1)c1ccccc1 (stereo not given),-0.04%
20,CCCOc1ccc(C2C(C(=O)/C=C/c3ccco3)=C(O)C(=O)N2CCN2CCOCC2)cc1OC (stereo not given),9.14%

row,SMILES,fluorescence artifact activation
1,COC(=O)c1ccc(S(=O)(=O)N2CCC(O)CC2)n1C,4.73%
2,Cc1cccn2c(=O)c(/C=C3\SC(=S)NC3=O)c(NCCCN3CCOCC3)nc12,21.4% (active)
3,COc1ccc(C2C(C(C)=O)=C(C)N=c3s/c(=C\c4cc(C)n(C)c4C)c(=O)n32)c(OC)c1 (stereo not given),4.81%
4,O=C(Nc1ccccc1)C1CC2CCCC(C1)C2=O (stereo not given),2.4%
5,Cc1cc(N/C=C\c2nnnn2-c2ccc(F)cc2)no1,233% (active)
6,Cc1ccc2nc(/C(C#N)=C/c3ccc(-c4ccccc4C(=O)O)o3)[nH]c2c1,0.32%
7,COc1cccc2cc(-c3nc(-c4cccs4)cs3)c(=O)oc12,-0.05%
8,CCOc1cccc2c1OC1(C)CC2NC(=O)N1c1cccc(C(=O)NCc2ccccn2)c1 (stereo not given),0.6%
9,O=C(COc1ccccc1)NC(=S)Nc1cccc(NC(=O)c2ccccc2Cl)c1,0.01%
10,CN(C)/C=C1\C=C2C(=O)c3ccccc3N2C1=O,21% (active)
11,CC1CC(C)CN(S(=O)(=O)N2CCCC(C(=O)NC3CCCCC3)C2)C1 (stereo not given),78.2% (active)
12,CCOC(=O)/C(=C\c1ccc(N2CCC(c3ccccc3)=N2)cc1)C(C)=O,-0.05%
13,C=CCNC(=O)NC(=O)COC(=O)CC(NC(N)=O)c1ccc(Cl)cc1 (stereo not given),50.5% (active)
14,CCCNC(=S)N1CCC(NC(=O)C23CC4CC(CC(C4)C2)C3)CC1,0.09%
15,O=C(NCc1ccco1)C1CC(c2c(Cl)cccc2Cl)=NO1 (stereo not given),-0.09%
16,OCCN=C1CCCc2c1[nH]c1ccc(Cl)cc21,0.44%
17,COc1cc(/C=C2\CC/C(=C\c3ccc(OCCO)c(OC)c3)C2=O)ccc1OCCO,0.12%
18,O=C(NC1CCCCC1)c1cc2nc3c(c(C(F)(F)F)n2n1)CCCC3,7.01%
19,Cc1cc(S(=O)(=O)Nc2c(C)nn(C)c2C)c(Cl)cc1Cl,0.08%
20,CCOc1ccccc1C1C(C#N)=C(N)SC(N)=C1C#N,0.08%
